Data taken from ChEMBL document CHEMBL2034823, “Synthesis and antiviral activity of certain second generation methylenecyclopropane nucleosides” (Bioorg Med Chem, 2012).

Assays:
[1] = Cytotoxicity against human Akata cells after 7 days by Cell-Titer Glo assay; assay type: cell-based
In short: (§1)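 Uninfected Akata, BCBL1, HSB-2 or MOLT-3 cells incubated with compound for seven days under the matching antiviral-assay conditions. CellTiter-Glo added and luminescence read. CC50 is the concentration reducing cell number by 50%.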

[2] = Cytotoxicity against human HSB2 cells after 7 days by Cell-Titer Glo assay; assay type: cell-based, CCRF-HSB-2; in short: as §1
[3] = test system: Human gammaherpesvirus 8; assay: Antiviral activity against HHV-8 infected in human BCBL1 cells assessed as reduction in viral DNA after 7 days by qPCR analysis; assay type: functional, organism-based; settings: Human gammaherpesvirus 8, BCBL1, 168 h
In short: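 BCBL1 cells kept in RPMI 1640 with 10% FBS, penicillin, gentamycin and L-glutamine. Lytic infection induced with phorbol 12-myristate 13-acetate, then cells added to triplicate compound dilutions. Incubation 7 days at 37 °C in humidified CO2. EC50 is the concentration halving viral DNA accumulation.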

[4] = test system: Human alphaherpesvirus 2; assay: Antiviral activity against HSV-2 infected in human HFF cells assessed as reduction in cytopathic effect after 3 days by crystal violet staining; assay type: functional, organism-based; settings: Human alphaherpesvirus 2, HFF, 72 h
In short: (§2)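 Compound diluted over HFF monolayers, then HSV-1 (E-377) or HSV-2 (MS) added at MOI about 0.01 PFU/cell. Held 3 days in humidified 5% CO2. Stained 4 h with 0.1% crystal violet in formalin, rinsed, dried 24 h, and absorbance read at 595 nm. EC50 is 50% CPE reduction. Duplicate wells.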

[5] = Cytotoxicity against human MOLT3 cells after 7 days by Cell-Titer Glo assay; assay type: cell-based, MOLT-3; in short: as §1
[6] = Antiviral activity against HHV-6B infected in human Molt3 cells assessed as reduction in viral DNA after 7 days by hybridization assay; assay type: functional, cell-based, Human herpesvirus 6B; settings: Human betaherpesvirus 6B, MOLT-3, 168 h
In short: (§3)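 Compound serially diluted in medium. Uninfected HSB-2 cells were infected with HHV-6A (GS)-infected HSB-2 cells, and Molt-3 cells with HHV-6B (Z29)-infected Molt-3 cells. Incubation 7 days at 37 °C. Lysis in 4.5 M NaCl/1.2 M NaOH, then transfer to nylon membrane. Viral DNA quantified by digoxigenin-probe hybridization and EC50 calculated. Duplicate wells.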

[7] = Antiviral activity against HHV-6A infected in human HSB2 cells assessed as reduction in viral DNA after 7 days by hybridization assay; assay type: functional, cell-based, Human herpesvirus 6A; settings: Human betaherpesvirus 6A, HSB2, 168 h; in short: as §3
[8] = test system: Human alphaherpesvirus 3; assay: Antiviral activity against VZV infected in human HFF cells assessed as reduction in cytopathic effect after 7 days by crystal violet staining; assay type: functional, organism-based; settings: Human alphaherpesvirus 3, HFF, 168 h
[9] = Cytotoxicity against human BCBL1 cells after 7 days by Cell-Titer Glo assay; assay type: cell-based; in short: as §1
[10] = test system: Human gammaherpesvirus 4; assay: Antiviral activity against EBV Akata infected in human Akata cells assessed as reduction in viral DNA after 72 hrs by hybridization assay; assay type: functional, organism-based; settings: human gammaherpesvirus 4, Akata
In short: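 Akata cells kept in RPMI 1640 with 10% FBS, L-glutamine, penicillin and gentamicin. Latent infection was switched to productive by adding goat anti-human IgG, and cells were seeded into compound dilutions made in growth medium. After 72 h the DNA was denatured and blotted onto nylon membrane. Viral DNA was measured with a digoxigenin-labeled probe plus anti-hapten antibody. EC50 is the concentration halving viral DNA. Duplicate wells.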

[11] = test system: Human betaherpesvirus 5; assay: Antiviral activity against HCMV infected in human HFF cells assessed as reduction in cytopathic effect after 8 days by plaque reduction assay; assay type: functional, organism-based; settings: Human betaherpesvirus 5, HFF, 192 h
In short: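 HFF monolayers seeded 2 days ahead and infected with AD169 at about 30 plaques per well, with 1 h adsorption. Compound was then added in MEM with 2% FBS, L-glutamine, penicillin, gentamycin and pooled human gamma globulin. After 8 days, neutral red stain and plaque counts by stereomicroscope. EC50 interpolated. Duplicate wells.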

[12] = test system: Human alphaherpesvirus 1; assay: Antiviral activity against HSV-1 infected in human HFF cells assessed as reduction in cytopathic effect after 3 days by crystal violet staining; assay type: functional, organism-based; settings: Human alphaherpesvirus 1, HFF, 72 h; in short: as §2
[13] = Cytotoxicity against human HFF cells after 3 to 8 days by crystal voilet staining; assay type: cell-based
In short: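 Uninfected HFF cells exposed to the same concentrations as in the CPE assays (3 days for HSV, 7 for VZV, […]). Stained with crystal violet. CC50 is the concentration reducing cell number by 50%. Duplicate wells.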

| Structure (SMILES) | CC50 at 168 h [1] [µM] | CC50 at 168 h [2] [µM] | IC50 [3] [µM] | IC50 [4] [µM] | CC50 at 168 h [5] [µM] | IC50 [6] [µM] | IC50 [7] [µM] | IC50 [8] [µM] | CC50 at 168 h [9] [µM] | IC50 [10] [µM] | IC50 [11] [µM] | IC50 [12] [µM] | CC50 [13] [µM] |
| --- | --- | --- | --- | --- | --- | --- | --- | --- | --- | --- | --- | --- | --- |
| CCCSc1nc(N)nc2c1ncn2/C=C1/CC1(CO)CO | > 20 | 98 | > 20 | > 300 | > 20 | 14.3 | 63 | > 300 | > 20 | > 20 | 42 | > 300 | > 300 |
| COCCOc1nc(N)nc2c1ncn2/C=C1/CC1(CO)CO | > 20 | > 20 | > 20 | > 300 | > 20 | > 20 | > 20 | 13.9 | > 20 | 20 | 17 | > 300 | > 300 |
| Nc1nc(OCc2ccccc2)c2ncn(/C=C3/CC3(CO)CO)c2n1 | > 20 | > 20 | > 20 | > 300 | > 20 | > 20 | > 20 | 53 | > 20 | > 20 | 45 | > 300 | > 300 |
| COc1nc(N)nc2nc[nH]c12 | > 20 | > 20 | 13 | > 300 | > 20 | > 20 | > 20 | 7.4 | 51 | 1 | 2.8 | > 300 | 171 |
| Nc1nc(SC2CCCC2)c2ncn(/C=C3/CC3(CO)CO)c2n1 | > 20 | 91 | > 20 | > 300 | > 20 | 9.9 | 35 | > 300 | > 20 | 0.9 | > 50 | > 300 | > 300 |
| CCCCCCCCOc1nc(N)nc2c1ncn2/C=C1/CC1(CO)CO | > 20 | > 20 | > 20 | > 300 | > 20 | 11.5 | > 20 | > 100 | > 20 | 13 | 29 | > 300 | > 300 |
| CCCCCCSc1nc(N)nc2c1ncn2/C=C1/CC1(CO)CO | > 20 | 60 | > 20 | > 300 | > 20 | 5.4 | > 20 | > 300 | > 20 | 7.1 | > 50 | > 300 | > 300 |
| CCCCOc1nc(N)nc2c1ncn2/C=C1/CC1(CO)CO | > 20 | > 20 | > 20 | > 300 | > 20 | 3.2 | > 20 | > 100 | > 20 | 1.6 | 1.6 | > 300 | > 300 |
| CCCCNc1nc(N)nc2c1ncn2/C=C1/CC1(CO)CO | > 24 | > 20 | > 20 | > 300 | > 20 | > 20 | > 20 | > 300 | > 20 | > 24 | > 60 | > 300 | > 300 |
| C=CCOc1nc(N)nc2c1ncn2/C=C1/CC1(CO)CO | > 20 | > 20 | 17 | > 300 | > 20 | 11.4 | > 20 | > 300 | > 20 | 11 | 1.1 | > 300 | > 300 |
| CC(C)Sc1nc(N)nc2c1ncn2/C=C1/CC1(CO)CO | > 20 | 94 | > 20 | > 300 | > 20 | 7.5 | 70 | > 60 | > 20 | 3.1 | 4 | > 300 | > 300 |
| Nc1nc(NC2CC2)c2ncn(/C=C3/CC3(CO)CO)c2n1 | > 20 | > 20 | 71 | > 60 | > 20 | > 20 | > 20 | > 60 | 71.5 | > 20 | 24 | > 60 | > 300 |
| Nc1nc2c(ncn2/C=C2/CC2(CO)CO)c(=O)[nH]1 [FILOCICLOVIR] | > 20 | > 20 | 3 | > 100 | > 20 | 8 | 1.3 | > 100 | > 20 | 45 | 1.4 | > 100 | > 300 |
